Results reported in PubChem BioAssay.
Activity calls are given as the source filed them.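 How the source made its calls, unless noted: active means inhibition above 20% together with a positive visual image hit; inconclusive means visual image hit but inhibition not above 20%; inactive means no visual image hit.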

Key:
[1] = inhibitors of TNFa-induced NFkB p65 translocation, primary screen, imaging, HUVEC, MLSMR starter and 10KST1 sets (AID 438); settings: HUVEC TNFa-induced p65 nuclear translocation; cell count: measured here: nuclei count (cytotoxicity indicator), at 2.08 µM; inhibition: at 2 µM, stronger effect = higher value, 0% TNFa-plus-vehicle, 100% no-TNFa wells;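 further: compound added about 3h40 before a 20 min TNFalpha stimulation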;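 on inhibition: signal is the nuclear over cytoplasmic p65 intensity ratio per well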
[2] = inhibitors of mutant huntingtin aggregation, primary screen, imaging, exon1htt(103Q)mCFP cells, high-content imaging (AID 483;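 active means visual image review flags a hit and inhibition of aggregation exceeds 20%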;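 further: compound exposure lasted 3 days before fixation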;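 on nuclei count: percent of the per-plate median nuclei count of sample wells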); settings: exon1htt(103Q)mCFP cell line, aggregate imaging, at 2 µM; inhibition of aggregation: stronger effect = higher value; nuclei count: measured here: cell count, toxicity
[3] = inhibitors of E-selectin induction by TNFa, primary screen, imaging, HUVEC, immunofluorescence, MLSMR starter and 10KST1 sets (AID 487;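 active means visually confirmed hit in the image check and inhibition above 20%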;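 on inhibition: signal is fraction of cell area covered by stained E-selectin grains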;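 on nuclei count: 100% = median nuclei count of all wells on the same plate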); settings: HUVEC TNFalpha-induced E-selectin immunofluorescence imaging, at 2 µM; inhibition: stronger effect = higher value; nuclei count: measured here: cell number, toxicity
[4] = target: Voltage-gated potassium channel subunit beta-2 (Rattus norvegicus) (UniProt P62483); experiment: KvBeta enzyme negative modulators, primary screen, biochemical, NADPH fluorescence (AID 622;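 active means fluorescence slope higher than the sample average by over 3 SD, cut at about -0.22 in these data, passing the limit was not always enough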;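 further: slope of raw intensity against log time taken from 70 to 1610 s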); settings: recombinant KvBeta, 4-cyanobenzaldehyde reduction, at 10 µM, stronger effect = higher value
[5] = target: Voltage-gated potassium channel subunit beta-2 (Rattus norvegicus) (UniProt P62483); experiment: KvBeta positive modulators, primary screen, biochemical, NADPH fluorescence (AID 623;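 active means NADPH fluorescence slope more negative than the mean of all samples by about 3 SD, 99.7% confidence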;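 further: fluorescence intensity change per second fitted from 20 to 320 s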); settings: Recombinant KvBeta, NADPH fluorescence decrease slope, 10 min; at 10 µM; stronger effect = lower value
[6] = target: Alpha-2C adrenergic receptor (Homo sapiens) (UniProt P18825); experiment: modulators of alpha2C/GIRK thallium flux, primary screen, cell-based, HEK293 alpha2C/GIRK1/2 (AID 624;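 active means fluorescence slope after compound addition differing from the mean of all screened samples at 99.7% confidence, in either direction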;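 further: slope of fluorescence ratio to pre-addition baseline per second over 15 to 24 s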); settings: thallium flux BTC fluorescence, at 10 µM, actives lie on both sides
[7] = inhibitors of larval lipid processing in zebrafish, primary screen, whole organism, PED6 fluorescence, gall bladder and intestine (AID 686;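 active means a full or partial loss of lipid-probe fluorescence in the fish gall bladder, intestine or both, judged by eye; inactive means no fluorescence loss, or compound toxic to the fish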;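 further: larvae 5 to 7 days old with five fish per well; signal comes from phospholipase A2 cleavage of quenched PED6 carried via bile; overnight exposure to compound and PED6 before scoring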); settings: Zebrafish larvae PED6 lipid processing, fluorescence scoring; screened at 20 µM (by protocol)
How it was run: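 Doses: 20 µM single dose. Test system: live zebrafish larvae aged 5-7 days, whole organism. Quantity: five larvae per well. Measured by: By-eye fluorescence microscopy. Reagent: ingested quenched lipid PED6 at 100 nM. Read-out: visual per-well fluorescence inhibition score. Times: overnight exposure of larvae to compound plus PED6.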

[8] = inhibitors of Sendai virus-induced IRF3 signaling, primary screen, TLR/RLR signaling modifier project, cell-based, Sendai virus stimulus, luciferase, 10K MLSCN set (AID 602276;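 active means inhibition at or above 50% at 10 µM; inactive means inhibition below 50%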;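 further: firefly luciferase from ISG56 promoter only with Renilla not read in this screen; 0% = Sendai virus plus DMSO and 100% = medium plus DMSO without virus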); settings: HEK293 RL24 IRF3 luciferase reporter, at 10 µM, stronger effect = higher value
[9] = inhibitors of poly I:C-induced TLR3 signaling, primary screen, cell-based, poly I:C stimulus, luciferase, 10K MLSCN set (AID 602277;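 active means inhibition of the reporter signal at or above 50%; inactive means inhibition below 50%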); settings: HEK293-TLR3 RL24 IRF3 luciferase reporter, at 10 µM, stronger effect = higher value

Alpha-2C adrenergic receptor (Homo sapiens), sequence (P18825 whole entry, looked up): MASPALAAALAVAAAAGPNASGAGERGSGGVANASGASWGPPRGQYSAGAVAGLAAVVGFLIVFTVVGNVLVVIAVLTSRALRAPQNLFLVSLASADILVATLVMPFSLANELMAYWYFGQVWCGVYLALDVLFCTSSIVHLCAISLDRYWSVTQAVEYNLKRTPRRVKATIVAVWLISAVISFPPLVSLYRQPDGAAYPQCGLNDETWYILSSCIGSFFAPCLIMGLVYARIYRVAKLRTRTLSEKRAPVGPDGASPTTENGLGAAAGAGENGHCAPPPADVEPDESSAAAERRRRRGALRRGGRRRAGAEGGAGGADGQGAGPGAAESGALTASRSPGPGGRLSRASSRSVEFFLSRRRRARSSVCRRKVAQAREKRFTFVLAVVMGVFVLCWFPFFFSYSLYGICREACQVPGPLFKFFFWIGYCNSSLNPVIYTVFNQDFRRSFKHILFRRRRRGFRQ
Voltage-gated potassium channel subunit beta-2 (Rattus norvegicus), sequence (P62483 whole entry, looked up): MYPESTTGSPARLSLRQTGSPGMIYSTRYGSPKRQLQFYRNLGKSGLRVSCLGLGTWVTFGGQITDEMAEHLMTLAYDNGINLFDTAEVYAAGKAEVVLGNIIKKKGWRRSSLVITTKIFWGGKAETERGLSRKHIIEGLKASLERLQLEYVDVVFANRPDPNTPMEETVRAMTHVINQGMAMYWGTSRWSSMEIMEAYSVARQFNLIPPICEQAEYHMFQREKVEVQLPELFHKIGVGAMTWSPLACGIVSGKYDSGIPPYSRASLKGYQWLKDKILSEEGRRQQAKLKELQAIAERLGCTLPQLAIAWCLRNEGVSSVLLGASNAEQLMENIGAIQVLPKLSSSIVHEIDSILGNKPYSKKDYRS

Cc1ccc(C(=O)Nc2c(C(=O)N3CCOCC3)cnn2-c2ccccc2)cc1
cell count [1]: 354
inhibition [1]: 5.4% (inactive)
inhibition of aggregation [2]: -0.9% (inactive)
nuclei count [2]: 102%
inhibition [3]: -6.5% (inactive)
nuclei count [3]: 105%
fluorescence slope [4]: -0.321 (inactive)
NADPH fluorescence slope [5]: -3.7e-05 (inactive)
slope [6]: 0.00471 (inactive)
outcome [7]: inactive
inhibition [8]: 14% (inactive)
inhibition [9]: 15.4% (inactive)

CCN(CC)c1ccc(C(=O)n2cnc3ccccc32)cc1
cell count [1]: 461
inhibition [1]: 12.1% (inactive)
inhibition of aggregation [2]: 7.1% (inactive)
nuclei count [2]: 95.4%
inhibition [3]: -306% (inactive)
nuclei count [3]: 128%
fluorescence slope [4]: -0.284 (inactive)
NADPH fluorescence slope [5]: -3.9e-05 (inactive)
slope [6]: 0.00386 (inactive)
outcome [7]: inactive
inhibition [8]: 25.3% (inactive)
inhibition [9]: -37.1% (inactive)

O=C1CCC(C(=O)N(Cc2ccco2)C2(C(=O)NC3CCCC3)CCCCC2)N1 (stereo unspecified)
cell count [1]: 428
inhibition [1]: -6.8% (inactive)
inhibition of aggregation [2]: -16.4% (inactive)
nuclei count [2]: 116%
inhibition [3]: -39.9% (inactive)
nuclei count [3]: 139%
fluorescence slope [4]: -0.428 (inactive)
NADPH fluorescence slope [5]: 4.8e-06 (inactive)
slope [6]: 0.00488 (inactive)
outcome [7]: inactive
inhibition [8]: 5.55% (inactive)
inhibition [9]: 13.4% (inactive)

O=C(NCc1cccnc1)c1cccc(C(F)(F)F)c1
cell count [1]: 355
inhibition [1]: 5.2% (inactive)
inhibition of aggregation [2]: 1.3% (inactive)
nuclei count [2]: 111%
inhibition [3]: 4.9% (inactive)
nuclei count [3]: 103%
fluorescence slope [4]: -0.452 (inactive)
NADPH fluorescence slope [5]: -2.9e-05 (inactive)
slope [6]: 0.00523 (inactive)
outcome [7]: inactive
inhibition [8]: 11.3% (inactive)
inhibition [9]: 20.1% (inactive)

COc1ccc(N2C(=O)c3cccc4cccc(c34)C2=O)nn1
cell count [1]: 345
inhibition [1]: 1.5% (inactive)
inhibition of aggregation [2]: 4.9% (inactive)
nuclei count [2]: 105%
inhibition [3]: -81.4% (inactive)
nuclei count [3]: 114%
fluorescence slope [4]: -0.421 (inactive)
NADPH fluorescence slope [5]: -2.8e-05 (inactive)
slope [6]: 0.00401 (inactive)
outcome [7]: inactive
inhibition [8]: 9.08% (inactive)
inhibition [9]: 20.4% (inactive)

O=C1OCCC1Sc1ncnc2sccc12 (stereo unspecified)
cell count [1]: 498
inhibition [1]: -6.8% (inactive)
inhibition of aggregation [2]: -0.5% (inactive)
nuclei count [2]: 125%
inhibition [3]: -1.7% (inactive)
nuclei count [3]: 110%
fluorescence slope [4]: -0.376 (inactive)
NADPH fluorescence slope [5]: -7.9e-05 (inactive)
slope [6]: 0.00502 (inactive)
outcome [7]: inactive
inhibition [8]: 9.26% (inactive)
inhibition [9]: 12.3% (inactive)

CCCCc1c(O)nc(SCC(=O)Nc2ccc3c(c2)CCC3)[nH]c1=O
cell count [1]: 569
inhibition [1]: -18.3% (inactive)
inhibition of aggregation [2]: -3% (inactive)
nuclei count [2]: 75.8%
inhibition [3]: -5.9% (inactive)
nuclei count [3]: 87.2%
fluorescence slope [4]: -0.368 (inactive)
NADPH fluorescence slope [5]: -6.1e-05 (inactive)
slope [6]: 0.00495 (inactive)
outcome [7]: inactive
inhibition [8]: 10.6% (inactive)
inhibition [9]: 7.8% (inactive)

COc1ccc(N=C2C(=O)Nc3ccccc32)cc1
cell count [1]: 617
inhibition [1]: 2.4% (inactive)
inhibition of aggregation [2]: -5% (inactive)
nuclei count [2]: 100%
inhibition [3]: -96.7% (inactive)
nuclei count [3]: 138%
fluorescence slope [4]: -0.374 (inactive)
NADPH fluorescence slope [5]: -1.5e-06 (inactive)
slope [6]: 0.00431 (inactive)
outcome [7]: inactive
inhibition [8]: 13% (inactive)
inhibition [9]: 28.1% (inactive)

O=C(CSc1nc2cc(S(=O)(=O)N3CCOCC3)ccc2o1)NC1CCCc2ccccc21 (stereo unspecified)
cell count [1]: 571
inhibition [1]: -16.3% (inactive)
inhibition of aggregation [2]: -7.6% (inactive)
nuclei count [2]: 89.9%
inhibition [3]: 36.5% (inactive)
nuclei count [3]: 86.1%
fluorescence slope [4]: -0.363 (inactive)
NADPH fluorescence slope [5]: -8.5e-05 (inactive)
slope [6]: 0.00378 (inactive)
outcome [7]: inactive
inhibition [8]: 11.5% (inactive)
inhibition [9]: 99.3% (active)

Cc1cc(C)nc(-n2nc(C)cc2NC(=O)c2ccc(Br)o2)n1
cell count [1]: 442
inhibition [1]: -7.3% (inactive)
inhibition of aggregation [2]: 18.7% (inactive)
nuclei count [2]: 90.1%
inhibition [3]: 21.7% (inactive)
nuclei count [3]: 105%
fluorescence slope [4]: -0.374 (inactive)
NADPH fluorescence slope [5]: -5.8e-05 (inactive)
slope [6]: 0.00507 (inactive)
outcome [7]: inactive
inhibition [8]: -4.98% (inactive)
inhibition [9]: 20.1% (inactive)

CCOC(=O)c1cnc(-n2nc(C)cc2C)nc1N1CC(C)OC(C)C1 (stereo unspecified)
cell count [1]: 654
inhibition [1]: -15.5% (inactive)
inhibition of aggregation [2]: 29.7% (inactive)
nuclei count [2]: 69.8%
inhibition [3]: -1.6% (inactive)
nuclei count [3]: 96.9%
fluorescence slope [4]: -0.411 (inactive)
NADPH fluorescence slope [5]: -3.9e-05 (inactive)
slope [6]: 0.00483 (inactive)
outcome [7]: inactive
inhibition [8]: -6.36% (inactive)
inhibition [9]: 6.34% (inactive)

c1cnc(NCCNc2ncccn2)nc1
cell count [1]: 709
inhibition [1]: -5% (inactive)
inhibition of aggregation [2]: 11.9% (inactive)
nuclei count [2]: 132%
inhibition [3]: -57.1% (inactive)
nuclei count [3]: 124%
fluorescence slope [4]: -0.346 (inactive)
NADPH fluorescence slope [5]: -4.1e-05 (inactive)
slope [6]: 0.00555 (inactive)
outcome [7]: inactive
inhibition [8]: 5.48% (inactive)
inhibition [9]: 2.33% (inactive)

O=C(NCCCN1CCCC1=O)c1cccnc1
cell count [1]: 364
inhibition [1]: 2.5% (inactive)
inhibition of aggregation [2]: -3.8% (inactive)
nuclei count [2]: 108%
inhibition [3]: 35.2% (inactive)
nuclei count [3]: 100%
fluorescence slope [4]: -0.432 (inactive)
NADPH fluorescence slope [5]: -4.3e-06 (inactive)
slope [6]: 0.00372 (inactive)
outcome [7]: inactive
inhibition [8]: -11.4% (inactive)
inhibition [9]: -7.12% (inactive)
